As usually defined, the Kd is the concentration at which binding is half-saturated.

Entries after “also recorded” stand apart in the source; their conditions may differ. Where no end group is shown, it is not given here.

The test system of data set [1] is MAS. Put plainly: Filamin A phosphorylation in HEK-MAS cells. Format: cell-based, human. The gist of the method:
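HEK293 cells with doxycycline-inducible (100 ng/mL) myc-tagged MAS were induced 24 h with or without MAS inverse agonist (10 μM), then serum-starved 2 h with inverse agonist or H-89 (10 μM each). They were then treated 1 h with MAS agonist (10 μM) plus H-89; uninduced cells served as controls. Lysates were Western-blotted for pS2152-FLNa, FLNa and GAPDH, and pFLNa/FLNa was given as fold over uninduced. Mean ± SEM, N = 3, unpaired t test.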

For data set [2], the target named is Filamin A (Homo sapiens) (UniProt P21333). Particulars: cited from earlier work.
Chain of Filamin A (Homo sapiens) (P21333 2-2647): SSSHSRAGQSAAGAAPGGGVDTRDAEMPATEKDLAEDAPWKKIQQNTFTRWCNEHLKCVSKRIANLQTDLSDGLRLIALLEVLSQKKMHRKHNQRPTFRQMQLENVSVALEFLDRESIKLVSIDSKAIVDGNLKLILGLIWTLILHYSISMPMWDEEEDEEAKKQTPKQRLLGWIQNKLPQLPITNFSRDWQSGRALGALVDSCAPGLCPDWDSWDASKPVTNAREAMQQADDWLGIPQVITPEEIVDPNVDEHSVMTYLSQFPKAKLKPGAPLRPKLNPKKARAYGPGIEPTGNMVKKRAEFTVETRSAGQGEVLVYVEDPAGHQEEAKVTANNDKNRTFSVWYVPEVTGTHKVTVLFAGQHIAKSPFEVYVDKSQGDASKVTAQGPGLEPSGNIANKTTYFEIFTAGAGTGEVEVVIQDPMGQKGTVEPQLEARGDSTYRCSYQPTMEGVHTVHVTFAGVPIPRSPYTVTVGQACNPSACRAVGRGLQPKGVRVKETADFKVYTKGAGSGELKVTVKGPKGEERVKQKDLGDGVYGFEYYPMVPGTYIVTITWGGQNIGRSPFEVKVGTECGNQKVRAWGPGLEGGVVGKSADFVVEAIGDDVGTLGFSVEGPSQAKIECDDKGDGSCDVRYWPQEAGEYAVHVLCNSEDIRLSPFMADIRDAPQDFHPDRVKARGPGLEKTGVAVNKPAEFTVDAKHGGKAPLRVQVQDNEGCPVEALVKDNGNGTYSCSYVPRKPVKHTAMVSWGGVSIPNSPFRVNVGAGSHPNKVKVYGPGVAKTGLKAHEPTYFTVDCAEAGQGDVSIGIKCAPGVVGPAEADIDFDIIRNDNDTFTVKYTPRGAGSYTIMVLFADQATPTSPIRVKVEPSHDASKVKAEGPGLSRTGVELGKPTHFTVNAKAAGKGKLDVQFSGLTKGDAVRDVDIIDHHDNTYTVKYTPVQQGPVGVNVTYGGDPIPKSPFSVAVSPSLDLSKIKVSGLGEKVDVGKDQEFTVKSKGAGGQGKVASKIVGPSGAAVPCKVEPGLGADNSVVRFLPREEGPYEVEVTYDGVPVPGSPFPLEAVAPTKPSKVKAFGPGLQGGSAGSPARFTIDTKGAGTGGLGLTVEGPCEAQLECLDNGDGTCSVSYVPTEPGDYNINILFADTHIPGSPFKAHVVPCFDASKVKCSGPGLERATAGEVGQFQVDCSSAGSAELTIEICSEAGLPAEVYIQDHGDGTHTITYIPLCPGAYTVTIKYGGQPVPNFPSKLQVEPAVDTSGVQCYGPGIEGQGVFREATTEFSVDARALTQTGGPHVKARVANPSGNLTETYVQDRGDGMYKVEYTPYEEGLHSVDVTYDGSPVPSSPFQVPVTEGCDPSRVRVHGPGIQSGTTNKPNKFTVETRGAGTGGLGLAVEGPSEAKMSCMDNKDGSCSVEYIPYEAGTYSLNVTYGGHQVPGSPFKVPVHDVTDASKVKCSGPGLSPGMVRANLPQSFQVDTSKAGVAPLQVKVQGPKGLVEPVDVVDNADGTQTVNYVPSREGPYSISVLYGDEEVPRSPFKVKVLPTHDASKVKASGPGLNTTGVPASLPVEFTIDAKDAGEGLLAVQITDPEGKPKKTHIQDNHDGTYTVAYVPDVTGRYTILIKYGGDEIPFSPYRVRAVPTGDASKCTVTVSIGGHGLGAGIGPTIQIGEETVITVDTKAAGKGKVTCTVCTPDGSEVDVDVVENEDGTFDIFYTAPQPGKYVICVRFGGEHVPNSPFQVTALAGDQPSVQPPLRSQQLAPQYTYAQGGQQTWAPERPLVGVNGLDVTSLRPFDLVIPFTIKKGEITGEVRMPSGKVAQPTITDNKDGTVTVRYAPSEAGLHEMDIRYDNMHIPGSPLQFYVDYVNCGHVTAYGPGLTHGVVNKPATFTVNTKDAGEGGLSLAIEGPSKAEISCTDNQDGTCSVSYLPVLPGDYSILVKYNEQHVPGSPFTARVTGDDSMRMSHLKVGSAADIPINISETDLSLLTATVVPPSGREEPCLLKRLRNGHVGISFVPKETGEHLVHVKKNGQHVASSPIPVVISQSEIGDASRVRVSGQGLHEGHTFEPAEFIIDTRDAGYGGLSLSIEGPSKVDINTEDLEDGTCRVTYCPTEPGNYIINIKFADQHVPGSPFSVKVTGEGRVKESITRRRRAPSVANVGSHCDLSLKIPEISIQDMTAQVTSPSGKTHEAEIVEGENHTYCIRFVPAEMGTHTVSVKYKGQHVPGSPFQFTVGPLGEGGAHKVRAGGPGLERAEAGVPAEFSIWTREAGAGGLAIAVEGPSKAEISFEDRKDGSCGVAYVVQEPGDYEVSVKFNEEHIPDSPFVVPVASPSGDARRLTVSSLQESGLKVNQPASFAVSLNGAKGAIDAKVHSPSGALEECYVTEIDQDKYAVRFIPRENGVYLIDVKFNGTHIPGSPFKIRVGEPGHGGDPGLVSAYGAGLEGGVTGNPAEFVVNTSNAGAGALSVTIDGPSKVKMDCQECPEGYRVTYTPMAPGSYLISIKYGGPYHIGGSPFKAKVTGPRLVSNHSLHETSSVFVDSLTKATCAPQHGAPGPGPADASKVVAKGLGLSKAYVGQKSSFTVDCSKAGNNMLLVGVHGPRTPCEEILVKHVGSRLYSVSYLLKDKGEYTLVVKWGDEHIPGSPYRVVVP
Data set [3] can be described thus: Peptide solubility in ITC buffer. The following applies: 25 mM sodium phosphate (pH 6.4), 5 mM NaCl, 1 mM DTT. Format: physicochemical.
Data set [4] deals with T1, FLNa Ig21 (Homo sapiens, UniProt P21333).
T1 sequence (P21333 2236-2329 limits assumed): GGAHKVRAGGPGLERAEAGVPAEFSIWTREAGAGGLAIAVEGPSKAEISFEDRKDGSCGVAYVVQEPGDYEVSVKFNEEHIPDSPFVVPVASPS
Put plainly: 15N HSQC NMR binding to FLNa Ig21. The following applies: 15N-labeled Ig21, Bruker Avance 600 MHz, 30 °C; D3R peptide at 2-fold excess.

Data set [5] concerns FLNa Ig19. Put plainly: 15N HSQC NMR binding to FLNa Ig19. Also noted: species or system human. The following applies: 15N-labeled Ig19, Bruker Avance 600 MHz, 30 °C; 2-fold excess of peptide.
Data set [6] concerns the target T1, FLNa Ig21. Put plainly: Isothermal titration calorimetry. The class given is binding. Particulars: FLNa Ig21, 25 mM sodium phosphate (pH 6.4), 30 °C. On the technique in general: ITC needs no label: the signal is the heat of the interaction.
In data set [7] the test system is AT1R. Put plainly: Filamin A phosphorylation in HEK-AT1R cells. The following applies: serum starved 2 h, AngII 1 μM for 1 h, mean of N = 2. The class given is cell-based, rat. The gist of the method:
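HEK293 cells stably expressing HA-tagged rat AT1R were grown to 80–90% confluency and serum-starved 2 h. They were pretreated 30 min with vehicle or candesartan (10 μM), then given vehicle or AngII (1 μM) for 1 h. About 25 μg of M-PER lysate (protease and phosphatase inhibitors) was run on 4–12% SDS-PAGE. Blots were probed for pS2152-FLNa, FLNa and GAPDH by near-IR fluorescence. pFLNa/FLNa was expressed as fold over untreated; mean ± SEM, N = 2, unpaired t test.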

In data set [8] the test system is FLNa. Particulars: cited from earlier work.
Data set [9] has as its target Filamin A Ig21 (Homo sapiens) (UniProt P21333). The following applies: cited from earlier work.
Data set [10] addresses Human Filamin A immunoglobulin domain Ig21 (human). Put plainly: ITC.

Take `C=CCCN1CCC2(CC1)CN(C(=O)c1c(F)cccc1F)c1ccc(Cl)cc12` [AR-inverse agonist]: the “FLNa phosphorylation induced by constitutive activity of MAS” value in [1] (10 μM AR-inverse agonist during induction (24 h) and serum starvation (2 h), N = 3) is on record as “abolished constitutive FLNa phosphorylation”.
`O=S(=O)(NCCNC/C=C/c1ccc(Br)cc1)c1cccc2cnccc12` [H-89]: the “inhibition of the increase in pFLNa in MAS-expressing cells” value in [1] (H-89 10 μM, Discussion statement) was 60%.
Regarding GPIbα (from UniProt P07359), in data set [2], the Kd is 100 nM.
In the case of KGHTFRSSLSVRLLKFSR [α1D-AR], in data set [3], the “solubility of peptide (in words)” value is on record as “limited”.
As to VRKLSNGRLSTSLKLGPLQPRGV [D3R], the “HSQC spectral changes / binding to FLNa Ig21” value in [4] is “binds FLNa Ig19 and Ig21”. Further, in [5], the “HSQC spectral changes / binding to FLNa Ig19” value is “binds FLNa Ig19 and Ig21”. The “affinity for Ig21 by ITC (in words)” value in data set [6] is given as “could not be assessed accurately by ITC because of its lower affinity; also recorded: binds with a lower affinity”.
Turning to “angiotensin II (DRVYIHPF; Angiotensin-2; UniProt P01019 25-32, looked up) [AngII]”, the “filamin phosphorylation, increase (pFLNa/FLNa)” value in data set [7] was 5 fold.
In the case of lysophosphatidic acid, the “level of FLNa phosphorylation” value in data set [8] is recorded as “increase the level of FLNa phosphorylation”.
With “β7 integrin C-terminal peptide Ct (from UniProt P26010)”, the Kd in data set [9] was 40000 nM.

B1: MAS filamin binding motif (FBM) peptide (peptide)
peptide: KKKRFKESLKVVLTRAFK
For B1, the Kd in data set [10] is 300 nM.

B2: AT1R filamin binding motif (FBM) peptide (peptide)
peptide: LGKKFKRYFLQLLKYIPPKA
With B2, the Kd in data set [10] turned out to be 800 nM.

B3: α1D-adrenoreceptor (α1D-AR) filamin binding motif (FBM) peptide (peptide)
peptide: KGHTFRSSLSVRLLKFSR
In turn, B3 registered a Kd in [10] of 800 nM.

Values taken from paper PMC4642222 (Biochemistry, 2015).
